Consider nine compounds from ChEMBL document CHEMBL4007421, “Discovery and Preclinical Characterization of 3-((4-(4-Chlorophenyl)-7-fluoroquinoline-3-yl)sulfonyl)benzonitrile, a Novel Non-acetylenic Metabotropic Glutamate Receptor 5 (mGluR5) Negative Allosteric Modulator for Psychiatric Indications” (J Med Chem, 2017).

One may read the Ki as a measure of affinity in units of concentration, obtained from inhibition or displacement. Low readings indicate a stronger hold on the target, high ones a looser hold on the target. Usually inhibition stands for the percentage by which the read-out fell short of the control. Read a high inhibition as a response far below the control. As a reminder, the IC50 is the midpoint of a concentration-inhibition curve.

Each structure is given as a SMILES string. Some results are limits rather than exact numbers.

Metabotropic glutamate receptor 5 (Rattus norvegicus, UniProt P31424), sequence (P31424 whole entry): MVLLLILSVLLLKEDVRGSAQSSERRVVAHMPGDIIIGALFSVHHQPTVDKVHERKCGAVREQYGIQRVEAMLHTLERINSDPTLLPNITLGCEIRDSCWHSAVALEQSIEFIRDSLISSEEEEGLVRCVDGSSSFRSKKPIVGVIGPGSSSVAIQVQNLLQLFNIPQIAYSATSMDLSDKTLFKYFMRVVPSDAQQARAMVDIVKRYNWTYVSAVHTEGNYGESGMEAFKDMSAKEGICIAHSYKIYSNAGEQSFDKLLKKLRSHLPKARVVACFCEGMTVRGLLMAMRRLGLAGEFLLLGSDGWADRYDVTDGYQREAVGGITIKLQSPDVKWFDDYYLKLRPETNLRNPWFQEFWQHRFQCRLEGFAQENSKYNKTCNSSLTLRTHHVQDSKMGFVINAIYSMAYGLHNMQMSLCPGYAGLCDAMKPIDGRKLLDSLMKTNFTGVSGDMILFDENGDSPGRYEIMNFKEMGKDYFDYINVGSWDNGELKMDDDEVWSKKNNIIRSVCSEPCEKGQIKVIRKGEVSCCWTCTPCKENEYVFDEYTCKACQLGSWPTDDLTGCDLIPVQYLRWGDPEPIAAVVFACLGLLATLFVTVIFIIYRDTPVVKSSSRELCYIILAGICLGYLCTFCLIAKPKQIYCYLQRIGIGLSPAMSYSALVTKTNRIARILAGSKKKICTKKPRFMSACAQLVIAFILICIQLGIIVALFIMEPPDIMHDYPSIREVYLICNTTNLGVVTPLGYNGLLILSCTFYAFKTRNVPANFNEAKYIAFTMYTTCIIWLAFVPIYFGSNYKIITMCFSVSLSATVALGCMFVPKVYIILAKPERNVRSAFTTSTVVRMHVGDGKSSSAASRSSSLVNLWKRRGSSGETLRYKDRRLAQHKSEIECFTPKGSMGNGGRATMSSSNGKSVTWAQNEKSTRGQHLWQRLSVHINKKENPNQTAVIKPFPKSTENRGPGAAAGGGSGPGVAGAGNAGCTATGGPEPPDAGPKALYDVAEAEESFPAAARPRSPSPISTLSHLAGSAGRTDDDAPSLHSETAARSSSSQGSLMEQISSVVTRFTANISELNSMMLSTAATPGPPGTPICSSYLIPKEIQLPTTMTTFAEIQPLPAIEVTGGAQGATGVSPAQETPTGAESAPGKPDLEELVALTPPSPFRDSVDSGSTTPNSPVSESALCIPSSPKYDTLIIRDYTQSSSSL

One series addresses Metabotropic glutamate receptor 5 (Rattus norvegicus, UniProt P31424). The series can be described thus: Displacement of [3H]M-MPEP from mGluR5 in Sprague-Dawley rat cerebrocortical membranes after 60 mins.
Conditions: not given
For the compound `O=S(=O)(c1cc(Cl)cc(Cl)c1)c1cnc2cc(F)ccc2c1-c1ccc(Cl)cc1`, the Ki was found to be 30.3 nM.
`O=S(=O)(c1ccc(F)cc1)c1cnc2c(F)cccc2c1-c1ccc(Cl)cc1` gave a Ki of 16 nM.
For `O=S(=O)(c1cc(Cl)cc(Cl)c1)c1cnc2c(F)cccc2c1-c1ccc(F)cc1`, the Ki was 6.8 nM.
In the case of `O=S(=O)(c1ccc(F)cc1)c1cnc2cc(F)ccc2c1-c1ccc(Cl)cc1`, the affinity corresponds to a Ki of 38.6 nM. Compared with the last compound, the Ki is about 5.7-fold higher.
`O=S(=O)(c1ccc(F)cc1)c1cnc2cc(Cl)ccc2c1-c1ccc(Cl)cc1` showed an inhibitory constant (Ki) of 110 nM.
The same measure, in the same setting: as for `O=S(=O)(c1cccc(F)c1)c1cnc2c(F)cccc2c1-c1ccc(F)cc1`, the figure is 31.6 nM.
Still for that read-out and setting: as for `O=S(=O)(c1ccc(F)c(Cl)c1)c1cnc2cc(F)ccc2c1-c1ccc(F)cc1`, the figure is 5.2 nM; as for `O=S(=O)(c1ccc(F)cc1)c1cnc2ccc(F)cc2c1-c1ccc(Cl)cc1`, 180 nM.

The test system of the next series is Liver. The experiment in a line: Intrinsic clearance in rat liver microsomes at 2.5 uM assessed per gram of liver. The series is classed as ADME, microsome.
Conditions: not given
In turn, `Cc1ccc(S(=O)(=O)c2cnc3ccccc3c2N2CCOCC2)cc1C` returned a CLint of 18 mL/min/g.
The compound `O=S(=O)(c1cc(Cl)cc(Cl)c1)c1cnc2cc(F)ccc2c1-c1ccc(Cl)cc1` came in with a CLint of 0.77 mL/min/g.
On the same count and under the same terms, the figure for `O=S(=O)(c1ccc(F)cc1)c1cnc2c(F)cccc2c1-c1ccc(Cl)cc1` is 0.06 mL/min/g.
The same measure, in the same setting: as for `O=S(=O)(c1cc(Cl)cc(Cl)c1)c1cnc2c(F)cccc2c1-c1ccc(F)cc1`, the figure is 1.06 mL/min/g.
On the same count and under the same terms, as for `O=S(=O)(c1ccc(F)cc1)c1cnc2cc(F)ccc2c1-c1ccc(Cl)cc1`, the figure is 0.89 mL/min/g; as for `O=S(=O)(c1ccc(F)cc1)c1cnc2cc(Cl)ccc2c1-c1ccc(Cl)cc1`, 0.01 mL/min/g; as for `O=S(=O)(c1cccc(F)c1)c1cnc2c(F)cccc2c1-c1ccc(F)cc1`, 0.2 mL/min/g.
`O=S(=O)(c1ccc(F)c(Cl)c1)c1cnc2cc(F)ccc2c1-c1ccc(F)cc1` returned a CLint of 0.89 mL/min/g.
On the same count and under the same terms, the figure for `O=S(=O)(c1ccc(F)cc1)c1cnc2ccc(F)cc2c1-c1ccc(Cl)cc1` is 0.4 mL/min/g.

A further series concerns Liver. The experiment in a line: Intrinsic clearance in human liver microsomes at 2.5 uM assessed per gram of liver. The class given is ADME, microsome.
Conditions: not given
On the technique in general: Liver microsomes are vesicles of endoplasmic reticulum, rich in cytochrome P450 enzymes.
Regarding `Cc1ccc(S(=O)(=O)c2cnc3ccccc3c2N2CCOCC2)cc1C`, the CLint came out at 3.37 mL/min/g.
Same read-out and setting: as for `O=S(=O)(c1cc(Cl)cc(Cl)c1)c1cnc2cc(F)ccc2c1-c1ccc(Cl)cc1`, the figure is 0.13 mL/min/g; as for `O=S(=O)(c1ccc(F)cc1)c1cnc2c(F)cccc2c1-c1ccc(Cl)cc1`, 0.28 mL/min/g; as for `O=S(=O)(c1cc(Cl)cc(Cl)c1)c1cnc2c(F)cccc2c1-c1ccc(F)cc1`, 1.01 mL/min/g.
`O=S(=O)(c1ccc(F)cc1)c1cnc2cc(F)ccc2c1-c1ccc(Cl)cc1`: the CLint was in the range of 1.23 to 1.25 mL/min/g.
The same measure, in the same setting: as for `O=S(=O)(c1ccc(F)cc1)c1cnc2cc(Cl)ccc2c1-c1ccc(Cl)cc1`, the figure is 0.21 mL/min/g.
Turning to `O=S(=O)(c1cccc(F)c1)c1cnc2c(F)cccc2c1-c1ccc(F)cc1`, the CLint was 0.19 mL/min/g.
For `O=S(=O)(c1ccc(F)c(Cl)c1)c1cnc2cc(F)ccc2c1-c1ccc(F)cc1`, the CLint amounted to 0.69 mL/min/g.
Same read-out and setting: as for `O=S(=O)(c1ccc(F)cc1)c1cnc2ccc(F)cc2c1-c1ccc(Cl)cc1`, the figure is 0.12 mL/min/g.

In another series the target is Metabotropic glutamate receptor 5 (Rattus norvegicus) (UniProt P31424). The experiment in a line: Displacement of [3H]M-MPEP from rat mGluR5 expressed in rat cerebrocortical membrane at 1 uM after 60 mins relative to control. The series is classed as cell membranes.
Metabotropic glutamate receptor 5 (Rattus norvegicus), sequence (P31424 21-1203 limits assumed): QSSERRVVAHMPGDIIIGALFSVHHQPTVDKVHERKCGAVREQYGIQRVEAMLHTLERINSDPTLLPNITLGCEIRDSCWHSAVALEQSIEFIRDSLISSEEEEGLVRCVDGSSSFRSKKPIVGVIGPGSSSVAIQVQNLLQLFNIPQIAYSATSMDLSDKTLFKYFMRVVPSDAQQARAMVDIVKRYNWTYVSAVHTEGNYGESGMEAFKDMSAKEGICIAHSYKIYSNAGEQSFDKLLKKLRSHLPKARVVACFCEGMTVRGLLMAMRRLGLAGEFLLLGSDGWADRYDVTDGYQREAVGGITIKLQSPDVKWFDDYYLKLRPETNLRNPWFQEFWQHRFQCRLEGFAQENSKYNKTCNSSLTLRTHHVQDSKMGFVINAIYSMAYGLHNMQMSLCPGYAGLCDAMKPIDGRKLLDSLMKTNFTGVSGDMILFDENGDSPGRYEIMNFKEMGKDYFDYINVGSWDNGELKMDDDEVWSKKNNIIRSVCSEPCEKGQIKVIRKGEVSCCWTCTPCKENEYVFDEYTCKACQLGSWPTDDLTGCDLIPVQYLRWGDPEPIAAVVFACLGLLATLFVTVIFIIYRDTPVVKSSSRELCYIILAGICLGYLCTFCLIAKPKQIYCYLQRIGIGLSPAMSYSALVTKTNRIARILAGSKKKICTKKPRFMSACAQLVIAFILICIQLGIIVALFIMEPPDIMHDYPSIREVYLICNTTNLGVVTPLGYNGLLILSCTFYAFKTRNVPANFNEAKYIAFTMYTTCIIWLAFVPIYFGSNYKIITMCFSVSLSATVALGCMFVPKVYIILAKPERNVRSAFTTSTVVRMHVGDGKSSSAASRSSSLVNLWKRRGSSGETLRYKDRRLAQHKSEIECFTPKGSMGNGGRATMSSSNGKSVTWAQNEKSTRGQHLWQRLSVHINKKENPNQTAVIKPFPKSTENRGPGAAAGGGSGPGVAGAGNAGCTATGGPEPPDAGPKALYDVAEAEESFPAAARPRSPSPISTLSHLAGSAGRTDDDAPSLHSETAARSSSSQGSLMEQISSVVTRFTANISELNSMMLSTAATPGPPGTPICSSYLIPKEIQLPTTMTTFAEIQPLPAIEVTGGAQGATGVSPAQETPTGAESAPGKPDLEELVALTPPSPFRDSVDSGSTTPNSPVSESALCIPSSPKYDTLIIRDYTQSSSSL
Conditions: not given
Background: Loss of bound radioactivity is the signal in a displacement assay; it reports binding, not function.
With `O=S(=O)(c1ccc(F)cc1)c1cnc2c(F)cccc2c1-c1ccc(Cl)cc1`, the inhibition was 91.5%.
Still for that read-out and setting: the figure for `O=S(=O)(c1ccc(F)cc1)c1cnc2cc(F)ccc2c1-c1ccc(Cl)cc1` is 91.6%.
Same read-out and setting: as for `O=S(=O)(c1ccc(F)cc1)c1cnc2cc(Cl)ccc2c1-c1ccc(Cl)cc1`, the figure is 92.8%; as for `O=S(=O)(c1ccc(F)cc1)c1cnc2ccc(F)cc2c1-c1ccc(Cl)cc1`, 76.3%.

Another series deals with Metabotropic glutamate receptor 5 (Homo sapiens, UniProt P41594). The series can be described thus: Negative allosteric modulation of human mGluR5a expressed in CHO cells assessed as reduction in DHPG-induced cytosolic Ca2+ influx after 10 to 20 mins by fluo-4/AM-dye based fluorometric analysis.
Metabotropic glutamate receptor 5 (Homo sapiens, UniProt P41594), sequence (P41594 whole entry): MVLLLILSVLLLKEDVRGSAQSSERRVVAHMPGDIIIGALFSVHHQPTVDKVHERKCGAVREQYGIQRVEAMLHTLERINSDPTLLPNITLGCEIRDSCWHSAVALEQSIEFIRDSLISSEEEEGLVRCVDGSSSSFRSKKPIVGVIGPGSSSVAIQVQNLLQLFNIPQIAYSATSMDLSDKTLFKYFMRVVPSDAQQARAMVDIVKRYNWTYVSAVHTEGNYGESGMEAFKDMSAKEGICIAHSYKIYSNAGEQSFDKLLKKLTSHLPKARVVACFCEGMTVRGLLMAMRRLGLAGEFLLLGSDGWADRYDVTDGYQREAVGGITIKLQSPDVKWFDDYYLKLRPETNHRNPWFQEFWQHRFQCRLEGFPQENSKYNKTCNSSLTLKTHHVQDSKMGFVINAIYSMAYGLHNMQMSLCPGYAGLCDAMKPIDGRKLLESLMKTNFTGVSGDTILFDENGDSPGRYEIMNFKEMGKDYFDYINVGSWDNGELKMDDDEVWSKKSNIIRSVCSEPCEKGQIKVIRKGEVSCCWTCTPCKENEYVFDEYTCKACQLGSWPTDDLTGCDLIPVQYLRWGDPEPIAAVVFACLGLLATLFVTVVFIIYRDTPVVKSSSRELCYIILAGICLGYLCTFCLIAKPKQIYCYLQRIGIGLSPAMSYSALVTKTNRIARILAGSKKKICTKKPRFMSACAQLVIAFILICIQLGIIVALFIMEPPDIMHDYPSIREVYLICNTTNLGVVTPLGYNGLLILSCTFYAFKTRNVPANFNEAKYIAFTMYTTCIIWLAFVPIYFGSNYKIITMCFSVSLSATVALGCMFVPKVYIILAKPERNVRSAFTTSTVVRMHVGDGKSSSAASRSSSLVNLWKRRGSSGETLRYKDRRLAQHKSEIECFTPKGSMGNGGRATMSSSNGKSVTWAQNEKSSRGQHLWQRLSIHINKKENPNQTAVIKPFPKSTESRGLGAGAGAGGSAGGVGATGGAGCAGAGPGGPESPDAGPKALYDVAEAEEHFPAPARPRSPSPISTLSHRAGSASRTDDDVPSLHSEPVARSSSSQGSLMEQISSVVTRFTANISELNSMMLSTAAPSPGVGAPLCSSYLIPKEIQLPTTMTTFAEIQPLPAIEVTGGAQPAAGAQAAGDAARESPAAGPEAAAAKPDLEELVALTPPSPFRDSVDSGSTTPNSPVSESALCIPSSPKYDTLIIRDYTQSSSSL
Conditions: not given
The series is classed as functional, cell-based.
For `O=S(=O)(c1cc(Cl)cc(Cl)c1)c1cnc2cc(F)ccc2c1-c1ccc(Cl)cc1`, the IC50 is 94 nM.
On the same count and under the same terms, as for `O=S(=O)(c1cc(Cl)cc(Cl)c1)c1cnc2c(F)cccc2c1-c1ccc(F)cc1`, the figure is 25 nM; as for `O=S(=O)(c1cccc(F)c1)c1cnc2c(F)cccc2c1-c1ccc(F)cc1`, 69 nM.
Same read-out and setting: as for `O=S(=O)(c1ccc(F)c(Cl)c1)c1cnc2cc(F)ccc2c1-c1ccc(F)cc1`, the figure is 21 nM.

Another series concerns Rattus norvegicus. The series can be described thus: Anxiolytic activity in ip dosed Wistar rat assessed as increase in water drinking time during punished period administered as suspension by Vogel punished drinking conflict test. The class given is functional. The following applies: read-out: MED. The method in brief: (§1)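 Vogel punished-drinking test in rats, single i.p. or p.o. dose as suspension in 5% Tween 80; plasma sampled ~45 min after i.p. or ~75 min after p.o. dosing.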
In the case of `O=S(=O)(c1cc(Cl)cc(Cl)c1)c1cnc2cc(F)ccc2c1-c1ccc(Cl)cc1`, the minimal effective dose is 30 mg/kg.
`O=S(=O)(c1cc(Cl)cc(Cl)c1)c1cnc2c(F)cccc2c1-c1ccc(F)cc1`: the minimal effective dose came to 30 mg/kg.
The same measure, in the same setting: the figure for `O=S(=O)(c1cccc(F)c1)c1cnc2c(F)cccc2c1-c1ccc(F)cc1` is 30 mg/kg; for `O=S(=O)(c1ccc(F)c(Cl)c1)c1cnc2cc(F)ccc2c1-c1ccc(F)cc1` it is 10 mg/kg.

Tested on in the next series: not listed separately
The series can be described thus: Plasma concentration in ip dosed Wistar rat at anxiolytic MED administered as suspension after 45 mins during Vogel punished drinking conflict test. The class given is ADME, organism-based.
Conditions: not given
The method in brief: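 Vehicle was a suspension containing 5% Tween 80, given i.p. at the Vogel minimum effective dose. Plasma was sampled about 45 min after dosing, right after the Vogel punished drinking test.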
`O=S(=O)(c1cc(Cl)cc(Cl)c1)c1cnc2cc(F)ccc2c1-c1ccc(Cl)cc1` gave a concentration at 0.75 h of 377 nM.
On the same count and under the same terms, as for `O=S(=O)(c1cc(Cl)cc(Cl)c1)c1cnc2c(F)cccc2c1-c1ccc(F)cc1`, the figure is 119 nM; as for `O=S(=O)(c1cccc(F)c1)c1cnc2c(F)cccc2c1-c1ccc(F)cc1`, 1210 nM; as for `O=S(=O)(c1ccc(F)c(Cl)c1)c1cnc2cc(F)ccc2c1-c1ccc(F)cc1`, 71 nM.

In a further series the test system is Rattus norvegicus. The series can be described thus: Anxiolytic activity in po dosed Wistar rat assessed as increase in water drinking time during punished period administered as suspension by Vogel punished drinking conflict test. The class given is functional. The conditions noted are these: read-out: MED. In outline: as §1
Take `O=S(=O)(c1ccc(F)c(Cl)c1)c1cnc2cc(F)ccc2c1-c1ccc(F)cc1`: the minimal effective dose is 3 mg/kg.

A further series concerns Plasma. The series can be described thus: Plasma concentration in Wistar rat at 30 mg/kg, po administered as single dose. The following applies: in vivo. The class given is ADME, organism-based.
With `O=S(=O)(c1ccc(F)c(Cl)c1)c1cnc2cc(F)ccc2c1-c1ccc(F)cc1`, the concentration is 968 nM.

The subject of the next series is Rattus norvegicus. The series can be described thus: Therapeutic index, ratio of MED for effect on spatial learning performance in po dosed Wistar rat by Morris water maze test to MED for anxiolytic activity in Wistar rat by Vogel punished drinking conflict test.
Conditions: not given
The method in brief:
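Index is the Morris water maze minimum effective dose (oral, given 1 h before the first daily trial, 4 days of 3 trials) divided by the Vogel punished drinking minimum effective dose.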
For the compound `O=S(=O)(c1ccc(F)c(Cl)c1)c1cnc2cc(F)ccc2c1-c1ccc(F)cc1`, the TI entry is recorded as “<=10”.

The next series relates to Rattus norvegicus. The experiment in a line: Therapeutic index, ratio of plasma concentration causing effect on spatial learning performance in po dosed Wistar rat by Morris water maze test to plasma concentration causing anxiolytic activity in Wistar rat by Vogel punished drinking conflict test.
Conditions: not given
In outline: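 Index is the plasma level in rats at 30 mg/kg p.o. in the Morris water maze (sampled after the last trial on Day 4) divided by the plasma level at the Vogel minimum effective dose. Vogel plasma was sampled right after the test.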
Turning to `O=S(=O)(c1ccc(F)c(Cl)c1)c1cnc2cc(F)ccc2c1-c1ccc(F)cc1`, the TI result is “<=9.1”.

Another series relates to Rattus norvegicus. The series can be described thus: Effect on spatial learning performance in po dosed Wistar rat measured as escape latency dosed 1 hr prior to first daily trial by Morris water maze test. The class given is ADME, organism-based. The following applies: in vivo. The method in brief:
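Morris water maze with male Harlan-Wistar rats (190–220 g): three trials a day for 4 days, hidden 10 cm platform, video tracking; 30 mg/kg p.o. in Type IV lipid formulation 1 h before first daily trial; plasma taken after last Day 4 trial; 7–17 rats/group.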
Take `O=S(=O)(c1ccc(F)c(Cl)c1)c1cnc2cc(F)ccc2c1-c1ccc(F)cc1`: the Activity result is given as “Toxic”.
